{"source": "ChEMBL document CHEMBL4152210", "about": "“Design, synthesis, anti-lung cancer activity, and chemosensitization of tumor-selective MCACs based on ROS-mediated JNK pathway activation and NF-κB pathway inhibition” (Eur J Med Chem, 2018)", "key": {"[1]": {"assay": "Selectivity index, ratio of IC50 for human HL7702 cells to IC50 for human H460 cells", "assay_type": "toxicity", "procedure,_shortened": "(§1)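 Selectivity index taken as the logarithm of the ratio of the HL7702 IC50 to the cancer-line IC50. […] Not calculated when an IC50 was lacking.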"}, "A549 [2]": {"test_system": "A549", "assay": "Chemosensitization activity in human A549 cells assessed as inhibition of clonogenic growth at 0.5 uM in presence of 0.25 uM cisplatin incubated for 2 days followed by replacement of growth media and measured after 8 days by crystal violet staining-based assay relative to control", "assay_type": "functional", "procedure,_shortened": "(§2)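 A549 seeded at 1000 cells per well in 6-well plates, exposed to drug alone or combined with cisplatin or 5-Fu over a concentration series. Drug-containing medium replaced after 2 days. After a further 8 days, fixed with 1% methanol/1% formaldehyde and stained with 0.5% crystal violet. Percent inhibition at each concentration calculated relative to control.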"}, "A549 [3]": {"test_system": "A549", "assay": "Antiproliferative activity against human A549 cells harboring IKKbeta at 6.67 to 60 uM after 24 hrs by MTT assay", "assay_type": "functional, cell-based", "procedure,_shortened": "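A549 (seeded 3 × 10^5 per well, overnight) transfected with IKKβ plasmid or empty vector using lipofectamine 2000 in serum-free medium for 6 h, then moved to 1640 with 10% FBS. Treated at 60, 20 or 6.67 µM for 24 h. MTT (5 mg/mL stock) added for 4 h, formazan dissolved in DMSO, absorbance read at 490 nm.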"}, "A549 [4]": {"test_system": "A549", "assay": "Cytotoxicity against human A549 cells assessed as reduction in cell viability after 72 hrs by MTT assay", "assay_type": "functional, cell-based", "conditions": "A549, 72 h", "procedure,_shortened": "(§3)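 Cells in RPMI 1640 with 10% heat-inactivated FBS and penicillin/streptomycin at 37 °C, 5% CO2. Seeded at 4000 per well, adhered overnight, then exposed to graded compound concentrations in triplicate wells for 72 h. MTT (5 mg/mL stock) added for 4 h, dissolved in DMSO, A490 read. IC50 is the concentration reducing viability by 50% versus untreated control.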"}, "A549 [5]": {"test_system": "A549", "assay": "Induction of ROS generation in human A549 cells at 10 uM after 12 hrs by DCFDA staining based flow cytometric analysis", "assay_type": "functional, cell-based", "conditions": "in the assay text read “after 9 hrs” for “after 12 hrs”", "procedure,_shortened": "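A549 (6 × 10^5 per 60 mm dish) exposed to 10 µM over a time course up to 12 h, or at 1, 5 or 10 µM for 9 h. Optional NAC (5 mM) pretreatment for 1 h before 10 µM for 9 h. Cells loaded with DCF-DA (10 µM) for 30 min at 37 °C in the dark, washed, and read by flow cytometry.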"}, "[6]": {"assay": "Selectivity index, ratio of IC50 for human HL7702 cells to IC50 for human A549 cells", "assay_type": "toxicity", "procedure,_shortened": "as §1"}, "A549 [7]": {"test_system": "A549", "assay": "Chemosensitization activity in human A549 cells assessed as inhibition of clonogenic growth at 0.25 uM in presence of 9 uM cisplatin incubated for 2 days followed by replacement of growth media and measured after 8 days by crystal violet staining-based assay relative to control", "assay_type": "functional", "procedure,_shortened": "as §2"}, "A549 [8]": {"test_system": "A549", "assay": "Cell cycle arrest in human A549 cells assessed as increase in accumulation at G2/M phase after 10 hrs by propidium iodide staining based flow cytometric analysis", "assay_type": "functional", "procedure,_shortened": "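A549 (6 × 10^5 per 60 mm dish, overnight) treated at 1, 5 or 10 µM for 10 h, with BMS345541 (20 µM) as positive control. Trypsinized, fixed in ice-cold 70% ethanol at −20 °C for 30 min, treated with RNase A, stained with 50 µg/mL PI, analysed by flow cytometry.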"}, "[9]": {"assay": "Selectivity index, ratio of IC50 for human HL7702 cells to IC50 for human NCI-H1975 cells", "assay_type": "toxicity", "procedure,_shortened": "as §1"}, "A549 [10]": {"test_system": "A549", "assay": "Induction of apoptosis in human A549 cells assessed as increase in caspase-3 level after 24 hrs by Western blot analysis", "assay_type": "functional, cell-based"}, "A549 [11]": {"test_system": "A549", "assay": "Chemosensitization activity in human A549 cells assessed as inhibition of clonogenic growth at 0.5 uM in presence of 0.74 uM cisplatin incubated for 2 days followed by replacement of growth media and measured after 8 days by crystal violet staining-based assay relative to control", "assay_type": "functional", "procedure,_shortened": "as §2"}, "NCI-H460": {"test_system": "NCI-H460", "assay": "Cytotoxicity against human H460 cells assessed as reduction in cell viability after 72 hrs by MTT assay", "assay_type": "functional, cell-based", "conditions": "NCI-H460, 72 h", "procedure,_shortened": "as §3"}, "A549 [12]": {"test_system": "A549", "assay": "Chemosensitization activity in human A549 cells assessed as inhibition of clonogenic growth at 0.25 uM in presence of 0.74 uM cisplatin incubated for 2 days followed by replacement of growth media and measured after 8 days by crystal violet staining-based assay relative to control", "assay_type": "functional", "procedure,_shortened": "as §2"}, "[13]": {"target": "T1, NF-kappa-B inhibitor alpha (Homo sapiens) (UniProt P25963)", "T1 sequence (whole entry)": "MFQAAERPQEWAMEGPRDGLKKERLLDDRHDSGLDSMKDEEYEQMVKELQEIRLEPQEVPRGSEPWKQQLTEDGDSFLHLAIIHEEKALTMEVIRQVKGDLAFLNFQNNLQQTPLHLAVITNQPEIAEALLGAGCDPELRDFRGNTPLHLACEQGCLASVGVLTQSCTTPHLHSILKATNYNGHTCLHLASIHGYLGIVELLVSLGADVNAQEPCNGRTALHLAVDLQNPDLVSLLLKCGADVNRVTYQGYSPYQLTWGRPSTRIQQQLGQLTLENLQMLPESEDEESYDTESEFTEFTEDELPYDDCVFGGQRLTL", "assay": "Inhibition of TNF-alpha induced IkappaBalpha degradation in human A549 cells at 10 uM pretreated with 5 mM NAC for 1 hr followed by compound addition and measured after 1 hr by Western blot analysis", "assay_type": "cell-based", "procedure,_shortened": "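A549 preincubated 1 h at 1, 5 or 10 µM, or with BMS345541 (20 µM), then stimulated with TNFα (1 ng/mL) for 15 min. NAC arm: 5 mM NAC for 1 h, then 10 µM for 1 h. IκBα detected by western blot, GAPDH as loading control.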"}, "A549 [14]": {"test_system": "A549", "assay": "Chemosensitization activity in human A549 cells assessed as inhibition of clonogenic growth at 1 uM in presence of 0.25 uM cisplatin incubated for 2 days followed by replacement of growth media and measured after 8 days by crystal violet staining-based assay relative to control", "assay_type": "functional", "procedure,_shortened": "as §2"}, "A549 [15]": {"test_system": "A549", "assay": "Induction of apoptosis in human A549 cells after 24 hrs by Annexin V-FITC/propidium iodide staining based flow cytometric analysis", "assay_type": "functional, cell-based", "procedure,_shortened": "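A549 treated 24 h at 1, 5 or 10 µM, with BMS345541 20 µM as control. Inhibitor arms pretreated 1 h with NAC (5 mM) or SP600125 (10 µM) before 10 µM. Cells harvested with EDTA-free trypsin, stained with FITC Annexin V and PI for 15 min at room temperature in the dark, analysed by flow cytometry.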"}, "[16]": {"target": "Mitogen-activated protein kinase 8/9 (Homo sapiens) (UniProt P45983+P45984)", "sequence (P45983 whole entry, looked up)": "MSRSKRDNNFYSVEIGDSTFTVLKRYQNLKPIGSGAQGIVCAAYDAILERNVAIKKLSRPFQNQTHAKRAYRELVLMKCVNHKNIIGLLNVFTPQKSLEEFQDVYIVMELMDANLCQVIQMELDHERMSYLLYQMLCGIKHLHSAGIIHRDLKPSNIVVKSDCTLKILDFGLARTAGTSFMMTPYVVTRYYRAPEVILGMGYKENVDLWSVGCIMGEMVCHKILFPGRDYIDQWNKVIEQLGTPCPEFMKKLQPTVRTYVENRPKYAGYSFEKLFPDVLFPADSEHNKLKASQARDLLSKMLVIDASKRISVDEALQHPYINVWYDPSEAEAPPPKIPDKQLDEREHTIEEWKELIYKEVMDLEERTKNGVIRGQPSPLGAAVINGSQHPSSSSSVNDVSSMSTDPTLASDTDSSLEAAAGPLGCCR", "sequence (P45984 whole entry, looked up)": "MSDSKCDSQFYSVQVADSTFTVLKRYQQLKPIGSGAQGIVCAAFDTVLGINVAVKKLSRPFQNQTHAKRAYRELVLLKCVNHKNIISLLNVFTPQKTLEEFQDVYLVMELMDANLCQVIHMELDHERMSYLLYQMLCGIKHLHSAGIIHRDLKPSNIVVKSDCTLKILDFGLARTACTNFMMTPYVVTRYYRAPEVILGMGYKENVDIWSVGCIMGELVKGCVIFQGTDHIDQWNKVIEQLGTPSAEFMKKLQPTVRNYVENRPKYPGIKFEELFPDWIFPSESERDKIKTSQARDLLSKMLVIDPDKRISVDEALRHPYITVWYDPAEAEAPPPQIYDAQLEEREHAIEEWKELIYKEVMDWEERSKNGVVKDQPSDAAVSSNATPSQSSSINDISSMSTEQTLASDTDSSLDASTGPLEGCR", "assay": "Induction of JNK 1/2 phosphorylatyion in human A549 cells at 10 uM pretreated with 5 mM NAC for 1 hr followed by compound addition and measured after 6 hrs by Western blot analysis", "assay_type": "cell-based", "procedure,_shortened": "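A549 exposed at 10 µM for varying times, or at various concentrations for 6 h. Inhibition arms pretreated 1 h with SP600125 (10 µM) or NAC (5 mM) before 10 µM for 6 h. Lysates run on 10% SDS-PAGE and transferred to PVDF. p-JNK probed, GAPDH as loading control.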"}}, "note": "pIC50: −log10 of the molar value. Activity calls are given as the source filed them. No cut-off for these calls is given here."}
{"smiles": "COc1cc(/C=C2\\CN(C)C/C(=C\\c3cc(OC)c(OC)c(OC)c3)C2=O)cc(OC)c1OC", "values": [{"measurement": "log(RatioIC50)", "setting": "[1]", "value": 1.42}, {"measurement": "inhibition (INH)", "setting": "A549 [2]", "value": 59, "unit": "%"}, {"measurement": "Activity", "setting": "A549 [3]", "value": "inactive"}, {"measurement": "pIC50", "setting": "A549 [4]", "value": 5.77}, {"measurement": "Activity", "setting": "A549 [5]", "value": "Dose-dependent effect"}, {"measurement": "log(RatioIC50)", "setting": "[6]", "value": 1.19}, {"measurement": "inhibition (INH)", "setting": "A549 [7]", "value": 99, "unit": "%"}, {"measurement": "Activity", "setting": "A549 [8]", "value": "Dose-dependent effect"}, {"measurement": "log(RatioIC50)", "setting": "[9]", "value": 1.42}, {"measurement": "Activity", "setting": "A549 [10]", "value": "Dose-dependent effect"}, {"measurement": "inhibition (INH)", "setting": "A549 [11]", "value": 82, "unit": "%"}, {"measurement": "pIC50", "setting": "NCI-H460", "value": 6.00}, {"measurement": "inhibition (INH)", "setting": "A549 [12]", "value": 63, "unit": "%"}, {"measurement": "inhibition", "setting": "[13]", "value": "inactive"}, {"measurement": "inhibition (INH)", "setting": "A549 [14]", "value": 90, "unit": "%"}, {"measurement": "Activity", "setting": "A549 [15]", "value": "Dose-dependent effect"}, {"measurement": "Activity", "setting": "[16]", "value": "inactive"}]}
